ChEMBL document CHEMBL3779851, “Synthesis and biological evaluation of salicylic acid conjugated isoxazoline analogues on immune cell proliferation and angiogenesis” (2016)
The source made the active and inactive calls. No cut-off for these calls is given here.

Key:
[1] = tested on: HEK293; assay: Induction of cell proliferation of HEK293 cells assessed as proliferation rate at 100 uM measured up to 72 hrs by MTT assay; type: functional; details: Homo sapiens, HEK293, 72 h; read-out: Activity
[2] = tested on: PBL; assay: Immunostimulatory activity in human PBL assessed as increase in cell proliferation […] after 72 hrs by MTT assay relative to control; type: functional
In short: (§1)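 Ficoll-isolated human PBLs were plated at 2.5×10^6 cells/mL in RPMI-1640 at 37 °C, 5% CO2. After 3 h they were treated with 0, 10, 20, 50 or 100 µM compound in DMSO, with Con A at 1–20 µg/mL as reference mitogen. MTT was added at 72 h for 4 h, and formazan dissolved in DMSO was read at 570 nm. Proliferative index was taken as fold over untreated control, from three independent experiments.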

[3] = tested on: PBL; assay: Ex-vivo induction of IL-2 production in human PBL at 100 uM after 72 hrs by ELISA relative to control; type: functional
In short: (§2)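 Human PBLs were isolated from heparinized venous blood of consenting volunteers aged 18–60 y on Ficoll-hypaque (1.077 g/mL). They were seeded at 5×10^5 cells/well in RPMI-1640, exposed to compound in DMSO, and held 72 h at 37 °C, 5% CO2. Supernatants were taken after centrifugation at 240 × g, and IL-2, IL-12 and IL-23 were measured by ELISA, in triplicate.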

[4] = tested on: PBL; assay: Ex-vivo induction of IL-23 production in human PBL at 100 uM after 72 hrs by ELISA; type: functional, cell-based; in short: as §2
[5] = tested on: PBL; assay: Ex-vivo induction of IL-2 production in human PBL at 100 uM after 72 hrs by ELISA (reference value: 328 pg/ml); type: functional; in short: as §2
[6] = tested on: PBL; assay: Ex-vivo induction of IL-12 production in human PBL at 100 uM after 72 hrs by ELISA; type: functional, cell-based; in short: as §2
[7] = Immunostimulatory activity in Swiss albino mouse splenocytes assessed as increase in proliferation at 100 uM after 72 hrs by MTT assay relative to ConA; type: functional, Splenocyte
In short: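 Splenocytes came from Swiss albino mice (23–25 g, 12 weeks). Erythrocytes were lysed in NH4Cl/KHCO3/EDTA buffer, pH 7.4. Cells were plated at 2.5×10^6 cells/mL in RPMI-1640 at 37 °C, 5% CO2, and compound (0–100 µM in DMSO) was added after 3 h. After 72 h, MTT was added for 4 h and formazan dissolved in DMSO was read at 570 nm. Con A (1–20 µg/mL) served as reference, and the index was expressed as fold over untreated control (1.0).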

[8] = target: Prostaglandin G/H synthase 1 (Homo sapiens) (UniProt P23219); assay: Inhibition of COX1 in human PBL after 72 hrs by colorimetric method; details: concentration not given here
Chain of Prostaglandin G/H synthase 1 (Homo sapiens) (P23219 whole entry): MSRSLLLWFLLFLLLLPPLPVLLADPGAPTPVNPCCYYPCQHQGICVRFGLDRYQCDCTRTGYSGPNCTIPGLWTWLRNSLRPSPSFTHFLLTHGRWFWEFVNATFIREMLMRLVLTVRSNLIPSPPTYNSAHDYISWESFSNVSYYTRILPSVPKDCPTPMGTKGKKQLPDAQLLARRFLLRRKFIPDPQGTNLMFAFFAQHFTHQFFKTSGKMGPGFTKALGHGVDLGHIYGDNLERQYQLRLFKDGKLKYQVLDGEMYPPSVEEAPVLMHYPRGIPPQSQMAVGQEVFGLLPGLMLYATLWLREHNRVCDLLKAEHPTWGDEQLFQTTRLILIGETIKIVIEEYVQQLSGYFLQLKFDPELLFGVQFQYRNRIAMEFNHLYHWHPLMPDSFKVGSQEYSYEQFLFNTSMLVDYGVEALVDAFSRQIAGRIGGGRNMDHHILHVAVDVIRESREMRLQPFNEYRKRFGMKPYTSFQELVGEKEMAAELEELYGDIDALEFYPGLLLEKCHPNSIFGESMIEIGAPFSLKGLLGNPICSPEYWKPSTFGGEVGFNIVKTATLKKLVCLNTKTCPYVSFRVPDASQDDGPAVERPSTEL

[9] = tested on: PBL; assay: Immunostimulatory activity in human PBL assessed as increase in cell proliferation after 72 hrs by MTT assay; type: functional, cell-based; in short: as §1
[10] = tested on: Chorioallantoic membrane; assay: Pro-angiogenic activity in chicken chorioallantoic membrane assessed as dense blood vessel formation by measuring microvascular density at 20 uM after 12 days; type: functional; details: Gallus gallus
[11] = tested on: Cornea; assay: Pro-angiogenic activity in rat cornea assessed as vascularization by measuring microvascular density at 20 ug after overnight incubation; type: functional

Row | Compound | growth at 100 µM [1] | Activity [2] | other results
1 | COc1ccc(C2ON=C(c3ccc(Cl)cc3)C2C(=O)c2ccc(O)c(C(=O)O)c2)cc1 (configuration not stated) | 11% | inactive | 
2 | COc1ccc(C2ON=C(c3cccc(Cl)c3)C2C(=O)c2ccc(O)c(C(=O)O)c2)cc1 (configuration not stated) | 9% | inactive | 
3 | O=C(O)c1cc(C(=O)C2C(c3ccc(Cl)cc3)=NOC2c2ccc(Cl)cc2)ccc1O (configuration not stated) | 9% | inactive | 
4 | O=C(O)c1cc(C(=O)C2C(c3cccc(Cl)c3)=NOC2c2ccc(Br)cc2)ccc1O (configuration not stated) | 12% | inactive | 
5 | O=C(O)c1cc(C(=O)C2C(c3cccc(Cl)c3)=NOC2c2cccc(Cl)c2)ccc1O (configuration not stated) | 42% | Active | 
6 | COc1ccc(C2=NOC(c3ccc(O)cc3)C2C(=O)c2ccc(O)c(C(=O)O)c2)cc1 (configuration not stated) | 8% |  | 
7 | O=C(O)c1cc(C(=O)C2C(c3cccc(Cl)c3)=NOC2c2ccc(O)cc2)ccc1O (configuration not stated) | 0% | inactive | 
8 | O=C(O)c1cc(C(=O)C2C(c3ccc(Cl)cc3)=NOC2c2ccc(Br)cc2)ccc1O (configuration not stated) | 6% | inactive | 
9 | COc1ccc(C2=NOC(c3ccccc3)C2C(=O)c2ccc(O)c(C(=O)O)c2)c(OC)c1 (configuration not stated) | 0% |  | 
10 | COc1ccc(C2=NOC(c3cccc(Cl)c3)C2C(=O)c2ccc(O)c(C(=O)O)c2)cc1 (configuration not stated) | 73% |  | fold change (FC) [3]: 4; Activity [4]: inactive; Activity [5]: 1460 pg/mL; Activity [6]: inactive; fold change (FC) [7]: 1.2; inhibition [8]: 39%; Activity [9]: Dose-dependent effect; fold change (FC) [2]: 1.25; Activity [10]: Active; Activity [11]: Active
